Active and inactive are the calls of the source. The rule behind the calls is not given here.
Key:
[1] = Stability in beagle dog hepatocytes assessed as parent compound remaining at 10 uM after 60 mins by LC-MS/MS analysis; format: ADME, cell-based, Canis lupus familiaris, Hepatocyte; details: read-out: Stability
How it was run: (§1)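 Cryopreserved hepatocytes (Sprague-Dawley rat, beagle dog, human) incubated with compound at 10 µM, 37 °C, for up to 4 h. About 0.5×10^6 cells/well for rat and dog, 0.24×10^6 for human.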

[2] = tested on: U-266; assay: Cell cycle arrest in human U266 cells assessed as accumulation at G2/M phase at 5 uM after 24 hrs by propidium iodide staining based flow cytometry (reference value: 35.13%); format: functional
[3] = tested on: Mus musculus; assay: Toxicity in nude mouse xenografted with human RPMI8226 cells assessed as change in body weight at 30 mg/kg, iv or ip administered for 5 days followed by 2 days off for 35 days cotreated with bortezomib; format: organism-based; details: in vivo
How it was run: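 Male 8-week nude mice implanted sc with 1×10^7 RPMI 8226 cells, randomized at ~200 mm3 (n = 8). […] Vehicle: 0.5% EtOH/0.5% Cremophor in 5% dextran.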

[4] = tested on: NCI-H929; assay: Cell cycle arrest in human NCI-H929 cells assessed as accumulation at sub-G1 phase at 5 uM after 24 hrs by propidium iodide staining based flow cytometry (reference value: 5.59%); format: functional
[5] = tested on: Mus musculus; assay: Toxicity in Balb/c mouse assessed as change in body weight at 50 to 200 mg/kg, ip administered once daily for 1 week measured for 1 week; format: organism-based; details: in vivo, 168 h
How it was run: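 Male 8-week balb/c mice, ten per dose, given compound ip once daily for 7 days at 50, 100 or 200 mg/kg, then monitored one week. Body weight recorded over 14 days. MTD = highest dose with no drug-related moribund state or death and weight loss under 20%.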

[6] = tested on: NCI-H929; assay: Cell cycle arrest in human NCI-H929 cells assessed as accumulation at G0/G1 phase at 5 uM after 24 hrs in presence of bortezomib by propidium iodide staining based flow cytometry (reference value: 49.39%); format: functional
[7] = tested on: RPMI-8226; assay: Cell cycle arrest in human RPMI8226 cells assessed as accumulation at G2/M phase at 5 uM after 24 hrs by propidium iodide staining based flow cytometry (reference value: 23.94%); format: functional
[8] = tested on: NCI-H929; assay: Cell cycle arrest in human NCI-H929 cells assessed as accumulation at sub-G1 phase at 5 uM after 24 hrs in presence of bortezomib by propidium iodide staining based flow cytometry (reference value: 5.59%); format: functional
[9] = tested on: U-266; assay: Induction of apoptosis in human U266 cells at 5 uM after 24 hrs by Annexin V/propidium iodide staining based flow cytometry; format: functional, cell-based
[10] = tested on: NCI-H929; assay: Induction of apoptosis in human NCI-H929 cells at 5 uM after 24 hrs in presence of bortezomib by Annexin V/propidium iodide staining based flow cytometry; format: functional, cell-based
[11] = tested on: U-266; assay: Cell cycle arrest in human U266 cells assessed as accumulation at sub-G1 phase at 5 uM after 24 hrs in presence of bortezomib by propidium iodide staining based flow cytometry (reference value: 10.76%); format: functional
[12] = tested on: NCI-H929; assay: Cell cycle arrest in human NCI-H929 cells assessed as accumulation at S phase at 5 uM after 24 hrs in presence of bortezomib by propidium iodide staining based flow cytometry (reference value: 13.5%); format: functional
[13] = Stability in Sprague-Dawley rat hepatocytes assessed as parent compound remaining at 10 uM after 60 mins by LC-MS/MS analysis; format: ADME, cell-based, Hepatocyte; details: read-out: Stability; how it was run: as §1
[14] = tested on: Salmonella typhimurium; assay: Mutagenicity in Salmonella typhimurium TA100 assessed as increase in number of revertant colonies at 3 to 3000 ug/plate in presence of S9 fraction by Ames test; format: toxicity; details: salmonella enterica subsp. enterica serovar typhimurium
How it was run: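 Ames test, TA98 and TA100. Overnight broth cultures preincubated 20 min at 35-37 °C with compound (DMSO stock) plus Aroclor 1254-induced rat liver S9 mix or PBS, then plated in top agar with 0.05 mM histidine/biotin. Final 3-3000 µg/plate; revertants counted after 72 h at 37 °C. ≥3-fold over vehicle = mutagenic; ≤50% = cytotoxic.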

[15] = tested on: U-266; assay: Cell cycle arrest in human U266 cells assessed as accumulation at S phase at 5 uM after 24 hrs by propidium iodide staining based flow cytometry (reference value: 14.05%); format: functional
[16] = tested on: RPMI-8226; assay: Induction of apoptosis in human RPMI8226 cells at 5 uM after 24 hrs by Annexin V/propidium iodide staining based flow cytometry; format: functional, cell-based
[17] = Stability in human hepatocytes assessed as parent compound remaining at 10 uM after 60 mins by LC-MS/MS analysis; format: ADME, cell-based, Hepatocyte; details: read-out: Stability; how it was run: as §1
[18] = tested on: U-266; assay: Cell cycle arrest in human U266 cells assessed as accumulation at G2/M phase at 5 uM after 24 hrs in presence of bortezomib by propidium iodide staining based flow cytometry (reference value: 35.13%); format: functional
[19] = tested on: RPMI-8226; assay: Cell cycle arrest in human RPMI8226 cells assessed as accumulation at sub-G1 phase at 5 uM after 24 hrs in presence of bortezomib by propidium iodide staining based flow cytometry (reference value: 12.25%); format: functional
[20] = tested on: U-266; assay: Cell cycle arrest in human U266 cells assessed as accumulation at G0/G1 phase at 5 uM after 24 hrs in presence of bortezomib by propidium iodide staining based flow cytometry (reference value: 40.29%); format: functional
[21] = tested on: RPMI-8226; assay: Antitumor activity against human RPMI8226 cells xenografted in nude mouse assessed as tumor growth inhibition at 30 mg/kg, iv or ip administered for 5 days followed by 2 days off for 35 days relative to control; format: functional; details: read-out: TGI
How it was run: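 RPMI 8226 cells (1 × 10^7) implanted s.c. in eight-week-old male nude mice. At mean tumor volume 200 mm3, mice randomized into four groups (n = 8). Caliper measurement every 3–4 days, volume L×W²/2. %TGI computed from treated versus control volume changes relative to time 0.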

[22] = Apparent permeability from apical to basolateral side in human Caco2 cells assessed as drug recovery at 10 uM after 2 hrs by LC-MS/MS analysis; format: ADME, cell-based; details: Caco-2, read-out: Drug recovery
How it was run: (§2)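 Caco-2 cells seeded at 8.4 × 10^4 cells/cm2 on polycarbonate inserts for 21 days. For A→B, donor was apical (HBSS/MES pH 6.5, 10 µM compound) and receiver basolateral (HBSS/HEPES pH 7.4). For B→A, donor was basolateral (HBSS/HEPES pH 7.4, 10 µM) and receiver apical (HBSS/MES pH 6.5). Incubated at 37 °C for 2 h. Receiver sampled at 30, 60, 90 and 120 min, donor at 0 and 120 min.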

[23] = tested on: RPMI-8226; assay: Cell cycle arrest in human RPMI8226 cells assessed as accumulation at S phase at 5 uM after 24 hrs in presence of bortezomib by propidium iodide staining based flow cytometry (reference value: 19.53%); format: functional
[24] = Apparent permeability from apical to basolateral side in human Caco2 cells at 10 uM after 2 hrs by LC-MS/MS analysis; format: ADME, cell-based; details: Caco-2; how it was run: as §2
[25] = Half life in Sprague-Dawley rat hepatocytes at 10 uM by LC-MS/MS analysis; format: ADME, cell-based, Hepatocyte
How it was run: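 Substrate depletion in cryopreserved hepatocytes (male SD rat, male beagle dog, human). Compound at 10 µM incubated at 37 °C for up to 4 h. Cell density approximately 0.5 × 10^6 hepatocytes/well for rat and dog, 0.24 × 10^6/well for human. Half-life and CLint derived from depletion; % remaining at 60 min also reported.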

remaining at 1 h, 10 µM [1]: 70.6% | remaining at 1 h, 10 µM [13]: 28.4% | remaining at 1 h, 10 µM [17]: 86.4% | recovery at 2 h, 10 µM [22]: 72.2% | Papp A→B at 2 h, 10 µM [24]: 24 ×10⁻⁶ cm/s | half-life at 10 µM [25]: 55.8 min
SMILES: O=C(NO)c1ccc(CNc2cccc3cccnc23)cc1
Activity [2]: 23.3% | Activity [3]: Non-Toxic | Activity [4]: 24.71% | Activity [5]: Non-Toxic | Activity [6]: 15.77% | Activity [7]: 31.53% | Activity [8]: 74.13% | Activity [9]: Active | Activity [10]: Active | Activity [11]: 45.29% | Activity [12]: 8.6% | Activity [14]: Non-Toxic | Activity [15]: 6.12% | Activity [16]: Active | Activity [18]: 21.52% | Activity [19]: 84.18% | Activity [20]: 25.75% | inhibition in vivo at 30 mg/kg [21]: 60.4% | Activity [23]: 2.46%
